Data from ChEMBL document CHEMBL1132940, “Pharmacophore/receptor models for GABA(A)/BzR subtypes (alpha1beta3gamma2, alpha5beta3gamma2, and alpha6beta3gamma2) via a comprehensive ligand-mapping approach” (J Med Chem, 2000).
pKi: −log10 of the molar value.

Assays:
[1] = biological target: T1, GABA-A receptor; alpha-2/beta-3/gamma-2 (Homo sapiens, UniProt P18507+P28472+P47869); assay: Binding affinity to human recombinant gamma-aminobutyric-acid (GABA) A receptor alpha-2-beta-3-gamma-2; format: protein-complex assay
T1 sequence (P18507 whole entry): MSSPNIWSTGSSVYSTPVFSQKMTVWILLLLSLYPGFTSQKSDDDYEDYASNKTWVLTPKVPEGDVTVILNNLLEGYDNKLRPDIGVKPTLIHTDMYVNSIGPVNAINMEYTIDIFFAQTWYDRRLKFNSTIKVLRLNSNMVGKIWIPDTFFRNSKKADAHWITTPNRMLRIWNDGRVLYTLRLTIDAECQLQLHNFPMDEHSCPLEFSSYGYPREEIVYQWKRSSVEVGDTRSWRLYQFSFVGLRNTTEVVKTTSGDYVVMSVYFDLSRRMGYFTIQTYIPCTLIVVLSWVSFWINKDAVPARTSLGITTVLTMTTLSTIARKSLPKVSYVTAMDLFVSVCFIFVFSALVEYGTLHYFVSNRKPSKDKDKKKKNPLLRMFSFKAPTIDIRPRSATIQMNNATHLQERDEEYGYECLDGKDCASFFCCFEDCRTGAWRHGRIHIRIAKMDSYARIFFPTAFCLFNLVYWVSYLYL
T1 sequence (P28472 whole entry): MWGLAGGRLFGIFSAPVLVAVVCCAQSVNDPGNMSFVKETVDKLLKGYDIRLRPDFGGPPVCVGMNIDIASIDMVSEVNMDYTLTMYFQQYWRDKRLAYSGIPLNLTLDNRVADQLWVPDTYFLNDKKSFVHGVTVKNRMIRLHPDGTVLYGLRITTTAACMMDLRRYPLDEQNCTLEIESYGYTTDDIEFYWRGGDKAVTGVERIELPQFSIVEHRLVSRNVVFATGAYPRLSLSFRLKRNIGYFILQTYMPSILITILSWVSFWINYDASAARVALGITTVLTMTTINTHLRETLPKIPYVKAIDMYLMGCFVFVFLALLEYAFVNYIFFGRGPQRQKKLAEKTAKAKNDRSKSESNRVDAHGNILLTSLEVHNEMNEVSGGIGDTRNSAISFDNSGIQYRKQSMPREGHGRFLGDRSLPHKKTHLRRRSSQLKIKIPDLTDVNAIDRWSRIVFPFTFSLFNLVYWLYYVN
T1 sequence (P47869 whole entry): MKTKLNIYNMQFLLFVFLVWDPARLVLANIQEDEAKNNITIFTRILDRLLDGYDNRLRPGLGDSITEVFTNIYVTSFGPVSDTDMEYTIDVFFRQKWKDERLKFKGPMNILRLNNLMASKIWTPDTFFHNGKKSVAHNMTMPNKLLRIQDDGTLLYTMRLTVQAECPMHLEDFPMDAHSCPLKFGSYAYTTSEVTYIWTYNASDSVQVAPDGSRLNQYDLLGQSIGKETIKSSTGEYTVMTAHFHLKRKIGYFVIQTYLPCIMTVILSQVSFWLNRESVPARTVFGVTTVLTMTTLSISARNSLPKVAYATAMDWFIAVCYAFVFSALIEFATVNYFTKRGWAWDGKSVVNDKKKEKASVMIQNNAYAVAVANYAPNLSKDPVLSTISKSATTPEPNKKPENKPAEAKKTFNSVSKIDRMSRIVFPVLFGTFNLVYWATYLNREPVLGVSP

[2] = biological target: T2, GABA-A receptor; alpha-1/beta-3/gamma-2 (Homo sapiens, UniProt P14867+P18507+P28472); assay: Binding affinity for human recombinant gamma-aminobutyric-acid (GABA) A receptor alpha-1-beta-3-gamma-2; format: protein-complex assay
T2 sequence (P14867 whole entry): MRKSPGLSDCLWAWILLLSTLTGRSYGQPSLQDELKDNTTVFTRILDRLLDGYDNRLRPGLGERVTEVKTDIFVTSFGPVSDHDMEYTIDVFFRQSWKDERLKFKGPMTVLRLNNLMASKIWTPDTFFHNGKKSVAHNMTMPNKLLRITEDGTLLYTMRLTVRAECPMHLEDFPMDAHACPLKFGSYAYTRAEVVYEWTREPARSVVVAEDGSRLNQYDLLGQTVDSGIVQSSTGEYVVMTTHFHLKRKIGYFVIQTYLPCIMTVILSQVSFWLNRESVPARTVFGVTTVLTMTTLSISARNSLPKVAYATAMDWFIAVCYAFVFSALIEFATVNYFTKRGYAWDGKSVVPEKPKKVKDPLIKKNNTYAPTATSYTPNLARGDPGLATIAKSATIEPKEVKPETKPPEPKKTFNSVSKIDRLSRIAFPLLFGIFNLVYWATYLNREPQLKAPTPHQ
T2 sequence (P18507 whole entry): T1 sequence (P18507 whole entry)
T2 sequence (P28472 whole entry): T1 sequence (P28472 whole entry)

[3] = biological target: GABA-A receptor; alpha-6/beta-3/gamma-2 (Homo sapiens, UniProt P18507+P28472+Q16445); assay: Binding affinity for human recombinant gamma-aminobutyric-acid (GABA) A receptor alpha-6-beta-3-gamma-2; format: protein-complex assay
Chain of GABA-A receptor; alpha-6/beta-3/gamma-2 (Q16445 whole entry, one chain of several): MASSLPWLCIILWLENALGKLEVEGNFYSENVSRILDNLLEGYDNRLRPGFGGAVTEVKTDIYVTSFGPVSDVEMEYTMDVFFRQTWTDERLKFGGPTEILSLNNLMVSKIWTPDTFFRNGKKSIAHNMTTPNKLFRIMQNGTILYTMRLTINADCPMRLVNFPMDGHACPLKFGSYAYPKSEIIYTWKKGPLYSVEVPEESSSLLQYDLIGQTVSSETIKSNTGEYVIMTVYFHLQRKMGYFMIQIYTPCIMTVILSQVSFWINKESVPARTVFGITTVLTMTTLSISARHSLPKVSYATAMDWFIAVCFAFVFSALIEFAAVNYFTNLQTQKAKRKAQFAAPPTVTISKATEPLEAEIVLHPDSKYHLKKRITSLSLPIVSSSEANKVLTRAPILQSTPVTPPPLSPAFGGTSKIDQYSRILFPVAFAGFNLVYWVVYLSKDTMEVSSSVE
In short: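 Ltk⁻ cells expressing human α6β3γ2 were harvested by scraping into PBS, centrifuged at 3000g and resuspended in 10 mM KH₂PO₄/100 mM KCl (pH 7.4). Incubation was 1 h at 4 °C with filter harvest and scintillation counting.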

[4] = biological target: T3, GABA-A receptor; alpha-3/beta-3/gamma-2 (Homo sapiens, UniProt P18507+P28472+P34903); assay: Binding affinity for human recombinant gamma-aminobutyric-acid (GABA) A receptor alpha-3-beta-3-gamma-2; format: protein-complex assay
T3 sequence (P18507 whole entry): T1 sequence (P18507 whole entry)
T3 sequence (P28472 whole entry): T1 sequence (P28472 whole entry)
T3 sequence (P34903 whole entry): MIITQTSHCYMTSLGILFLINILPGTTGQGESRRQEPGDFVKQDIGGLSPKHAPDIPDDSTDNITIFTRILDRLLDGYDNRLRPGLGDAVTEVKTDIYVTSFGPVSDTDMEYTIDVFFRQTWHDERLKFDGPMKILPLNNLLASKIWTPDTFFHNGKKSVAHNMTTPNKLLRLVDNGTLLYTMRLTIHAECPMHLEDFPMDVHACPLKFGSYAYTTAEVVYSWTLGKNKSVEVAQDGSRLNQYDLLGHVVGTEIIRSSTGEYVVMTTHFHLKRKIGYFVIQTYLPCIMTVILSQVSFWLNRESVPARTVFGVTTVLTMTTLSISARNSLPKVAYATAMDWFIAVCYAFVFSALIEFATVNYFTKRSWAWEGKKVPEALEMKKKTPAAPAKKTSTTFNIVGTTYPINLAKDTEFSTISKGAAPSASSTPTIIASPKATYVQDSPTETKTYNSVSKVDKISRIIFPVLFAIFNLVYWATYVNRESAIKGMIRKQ

[5] = biological target: T4, GABA-A receptor; alpha-5/beta-3/gamma-2 (Homo sapiens, UniProt P18507+P28472+P31644); assay: Binding affinity for human recombinant gamma-aminobutyric-acid (GABA) A receptor alpha-5-beta-3-gamma-2; format: protein-complex assay
T4 sequence (P18507 whole entry): T1 sequence (P18507 whole entry)
T4 sequence (P28472 whole entry): T1 sequence (P28472 whole entry)
T4 sequence (P31644 whole entry): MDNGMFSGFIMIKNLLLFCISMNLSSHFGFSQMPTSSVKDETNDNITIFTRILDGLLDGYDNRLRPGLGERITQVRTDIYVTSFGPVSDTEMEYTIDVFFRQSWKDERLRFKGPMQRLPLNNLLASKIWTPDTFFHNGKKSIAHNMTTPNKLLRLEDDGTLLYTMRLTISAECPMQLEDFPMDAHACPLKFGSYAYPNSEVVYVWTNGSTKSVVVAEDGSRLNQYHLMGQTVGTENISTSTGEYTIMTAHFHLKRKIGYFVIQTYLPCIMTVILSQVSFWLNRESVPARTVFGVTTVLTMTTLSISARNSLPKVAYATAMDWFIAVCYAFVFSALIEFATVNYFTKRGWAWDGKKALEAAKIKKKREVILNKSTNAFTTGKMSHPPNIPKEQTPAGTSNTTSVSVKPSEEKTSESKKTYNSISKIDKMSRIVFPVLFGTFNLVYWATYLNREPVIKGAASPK

[6] = Selectivity ratio of alpha1 beta-3 gamma2 GABA A / BzR and alpha5 beta-3 gamma2 GABA A / BzR

Compound | pKi [1] | pKi [2] | pKi [3] | pKi [4] | pKi [5] | Ratio [6]
CCCC(=O)c1cc2c(cn1)[nH]c1ccccc12 | 7.80 | 8.68 | < 5.52 | 7.68 | 6.00 | 
CCOC(=O)c1[nH]cc2nc3ccc(OCc4ccc5ccccc5c4)cc3c-2c1COC |  | 7.81 | < 6.00 | 6.53 | 6.49 | 
CCOC(=O)c1cc2c3cc(OCc4ccccc4)ccc3nc-2c[nH]1 | 6.77 | 8.14 | < 5.00 | 6.55 | 6.57 | 
COC(=O)c1cc2c3cc(NCc4ccc5ccccc5c4)ccc3nc-2c[nH]1 | 6.69 | 7.51 | < 5.00 | 6.57 | 6.09 | 
COc1ccc2ncc3c(=O)n(-c4ccccc4)[nH]c3c2c1 | 10.00 | 9.96 | < 8.00 | 10.05 | 9.70 | 
O=c1c2cnc3ccccc3c2[nH]n1-c1ccc(Br)cc1 | 9.68 | 9.74 | 7.40 | 9.60 | 8.89 | 
c1ccc2c(c1)[nH]c1cnc3c4ccncc4[nH]c3c12 | 7.62 | 8.52 | < 5.00 | 7.52 | 6.62 | 
CCOC(=O)c1ncn2c1[C@@H]1CCCN1C(=O)c1ccccc1-2 |  | 8.14 | < 6.52 | 8.15 | 8.80 | 4.6
C#Cc1ccc(-n2[nH]c3c(cnc4ccccc43)c2=O)cc1 | 10.52 | 10.15 |  | 10.40 | 9.77 | 
[N-]=[N+]=Nc1ccc2c(c1)C(c1ccccc1N=[N+]=[N-])=NCC(=O)N2 |  | 5.67 | < 6.00 | 5.34 | 5.79 | 1.32
C#Cc1ccc2ncc3c(=O)n(-c4ccccc4)[nH]c3c2c1 | 10.22 | 10.10 |  | 10.70 | 10.10 | 
CN1Cc2c(C(=O)OC(C)(C)C)ncn2-c2ccc(N=[N+]=[N-])cc2C1=O | 7.66 |  |  | 8.01 |  | 24.3
CCOC(=O)c1ncn2c1[C@@H]1CCCN1C(=O)c1cc(OC)ccc1-2 |  |  |  | 7.61 |  | 108
CN1C(=O)CN=C(c2ccccc2[N+](=O)[O-])c2cc([N+](=O)[O-])ccc21 |  | 9.31 | < 5.00 | 9.12 | 8.11 | 0.06
COC(=O)c1cc2c3cc(SC#N)ccc3nc-2c[nH]1 |  | 8.47 | < 5.00 | 7.52 | 6.85 | 
COc1ccc(-n2nc3c4ccc(OC)cc4[nH]cc-3c2=O)cc1 |  | 9.47 | 8.00 | 9.10 | 9.28 | 
Cc1nnc2n1-c1ccc(Cl)cc1C(c1ccccc1Cl)=NC2 [TRIAZOLAM] | 9.23 |  | < 5.00 |  |  | 
O=C1CN=C(c2ccccc2[N+](=O)[O-])c2cc(Br)ccc2N1 | 7.51 |  | < 5.52 | 7.28 | 6.70 | 0.08
COc1ccc(-n2nc3c4cc(Cl)ccc4[nH]cc-3c2=O)cc1 |  | 9.70 | 8.72 | 9.70 | 9.49 | 
N#CSc1ccc2[nH]c3cnc(SC#N)cc3c2c1 | 6.37 | 7.87 | < 5.30 |  | 5.54 | 
CN1Cc2c(C(=O)OC(C)(C)C)ncn2-c2ccc(O)cc2C1=O |  |  |  |  |  | 10.7
CCOC(=O)c1ncn2c1CN(C)C(=O)c1cc(Br)ccc1-2 |  |  |  |  |  | 3.7
CCOC(=O)c1ncn2c1CN(C)C(=O)c1cc(C#N)ccc1-2 |  |  |  |  |  | 1.7
O=[N+]([O-])c1ccc2[nH]c3cnc([N+](=O)[O-])cc3c2c1 | 7.08 | 7.89 | < 4.30 |  | 6.50 | 
CN1Cc2c(C(=O)OC(C)(C)C)ncn2-c2ccc(C#C[Si](C)(C)C)cc2C1=O |  |  |  |  |  | 75.5
CN1Cc2c(C(=O)OC(C)(C)C)ncn2-c2ccc(I)cc2C1=O |  |  |  |  |  | 25.5
